Experimental data as given in ChEMBL document CHEMBL3259728, “Design, synthesis and biological evaluation of some novel substituted quinazolines as antitumor agents” (2014).

test system: NCI-H522; test: Growth inhibition of human NCI-H522 cells at 10 uM after 48 hrs by SRB assay; assay type: functional; details: NCI-H522, 48 h, read-out: GI
Method in brief: (§1)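 NCI-60 primary one-dose screen run at the US NCI, with human tumour lines from nine cancer types. Compound added once at 10^-5 M, followed by 48 h incubation. End point was sulforhodamine B protein staining read spectrophotometrically. Result given as percent growth of treated cells against untreated controls, reported as % growth inhibition.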

Row | Structure (SMILES) | inhibition of growth at 10 µM
1 | Cc1ccc(-c2nc3ccc(Cl)cc3c(=O)n2NC(=O)CN)cc1 | < 10%

test system: K562; test: Growth inhibition of human K562 cells at 10 uM after 48 hrs by SRB assay; assay type: functional; details: K562, 48 h, read-out: GI; method in brief: as §1

Row | Structure (SMILES) | inhibition of growth at 10 µM
2 | Cc1ccc(-c2nc3ccc(Cl)cc3c(=O)n2NC(=O)CN)cc1 | < 10%

test system: U-251; test: Growth inhibition of human U251 cells at 10 uM after 48 hrs by SRB assay; assay type: functional; details: U-251, 48 h, read-out: GI; method in brief: as §1

Row | Structure (SMILES) | inhibition of growth at 10 µM
3 | Cc1ccc(-c2nc3ccc(Cl)cc3c(=O)n2NC(=O)CN)cc1 | < 10%

test system: not listed separately; test: Growth inhibition of human OVCAR8 cells at 10 uM after 48 hrs by SRB assay; assay type: functional; details: OVCAR-8, 48 h, read-out: GI; method in brief: as §1

Row | Structure (SMILES) | inhibition of growth at 10 µM
4 | Cc1ccc(-c2nc3ccc(Cl)cc3c(=O)n2NC(=O)CN)cc1 | < 10%

test system: not listed separately; test: Growth inhibition of human UACC62 cells at 10 uM after 48 hrs by SRB assay; assay type: functional; details: UACC-62, 48 h, read-out: GI; method in brief: as §1

Row | Structure (SMILES) | inhibition of growth at 10 µM
5 | Cc1ccc(-c2nc3ccc(Cl)cc3c(=O)n2NC(=O)CN)cc1 | < 10%

test system: SK-MEL-5; test: Growth inhibition of human SK-MEL-5 cells at 10 uM after 48 hrs by SRB assay; assay type: functional; details: SK-MEL-5, 48 h, read-out: GI; method in brief: as §1

Row | Structure (SMILES) | inhibition of growth at 10 µM
6 | Cc1ccc(-c2nc3ccc(Cl)cc3c(=O)n2NC(=O)CN)cc1 | < 10%

test system: NCI-H226; test: Growth inhibition of human NCI-H226 cells at 10 uM after 48 hrs by SRB assay; assay type: functional; details: NCI-H226, 48 h, read-out: GI; method in brief: as §1

Row | Structure (SMILES) | inhibition of growth at 10 µM
7 | Cc1ccc(-c2nc3ccc(Cl)cc3c(=O)n2NC(=O)CN)cc1 | 11%

test system: SK-MEL-2; test: Growth inhibition of human SK-MEL-2 cells at 10 uM after 48 hrs by SRB assay; assay type: functional; details: SK-MEL-2, 48 h, read-out: GI; method in brief: as §1

Row | Structure (SMILES) | inhibition of growth at 10 µM
8 | Cc1ccc(-c2nc3ccc(Cl)cc3c(=O)n2NC(=O)CN)cc1 | < 10%

test system: SF-268; test: Growth inhibition of human SF268 cells at 10 uM after 48 hrs by SRB assay; assay type: functional; details: SF-268, 48 h, read-out: GI; method in brief: as §1

Row | Structure (SMILES) | inhibition of growth at 10 µM
9 | Cc1ccc(-c2nc3ccc(Cl)cc3c(=O)n2NC(=O)CN)cc1 | < 10%

test system: MDA-MB-468; test: Growth inhibition of human MDA-MB-468 cells assessed as cell growth at 10 uM after 48 hrs by SRB assay; assay type: functional; details: MDA-MB-468, 48 h, read-out: GI; method in brief: as §1

Row | Structure (SMILES) | inhibition of growth at 10 µM
10 | Cc1ccc(-c2nc3ccc(Cl)cc3c(=O)n2NC(=O)CN)cc1 | < 10%

test system: not listed separately; test: Growth inhibition of human NCI-ADR-RES cells at 10 uM after 48 hrs by SRB assay; assay type: functional; details: read-out: GI; method in brief: as §1

Row | Structure (SMILES) | inhibition of growth at 10 µM
11 | Cc1ccc(-c2nc3ccc(Cl)cc3c(=O)n2NC(=O)CN)cc1 | < 10%

test system: not listed separately; test: Growth inhibition of human SF539 cells at 10 uM after 48 hrs by SRB assay; assay type: functional; details: SF-539, 48 h, read-out: GI; method in brief: as §1

Row | Structure (SMILES) | inhibition of growth at 10 µM
12 | Cc1ccc(-c2nc3ccc(Cl)cc3c(=O)n2NC(=O)CN)cc1 | 15%

test system: not listed separately; test: Growth inhibition of human UACC257 cells at 10 uM after 48 hrs by SRB assay; assay type: functional; details: UACC-257, 48 h, read-out: GI; method in brief: as §1

Row | Structure (SMILES) | inhibition of growth at 10 µM
13 | Cc1ccc(-c2nc3ccc(Cl)cc3c(=O)n2NC(=O)CN)cc1 | < 10%

test system: HT-29; test: Growth inhibition of human HT-29 cells at 10 uM after 48 hrs by SRB assay; assay type: functional; details: HT-29, 48 h, read-out: GI; method in brief: as §1

Row | Structure (SMILES) | inhibition of growth at 10 µM
14 | Cc1ccc(-c2nc3ccc(Cl)cc3c(=O)n2NC(=O)CN)cc1 | 12%

test system: not listed separately; test: Growth inhibition of human BT549 cells at 10 uM after 48 hrs by SRB assay; assay type: functional; details: BT-549, 48 h, read-out: GI
Method in brief: (§2)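 NCI primary one-dose screen. A single concentration of 10^-5 M was added to the cell culture, followed by 48 h incubation and an SRB protein-dye endpoint read spectrophotometrically. Results are growth percentage relative to untreated control cells, reported as % growth inhibition.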

Row | Structure (SMILES) | inhibition of growth at 10 µM
15 | Cc1ccc(-c2nc3ccc(Cl)cc3c(=O)n2NC(=O)CN)cc1 | < 10%

test system: SNB-75; test: Growth inhibition of human SNB75 cells at 10 uM after 48 hrs by SRB assay; assay type: functional; details: SNB-75, 48 h, read-out: GI; method in brief: as §1

Row | Structure (SMILES) | inhibition of growth at 10 µM
16 | Cc1ccc(-c2nc3ccc(Cl)cc3c(=O)n2NC(=O)CN)cc1 | 15%

test system: DU-145; test: Growth inhibition of human DU145 cells at 10 uM after 48 hrs by SRB assay; assay type: functional; details: DU-145, 48 h, read-out: GI; method in brief: as §1

Row | Structure (SMILES) | inhibition of growth at 10 µM
17 | Cc1ccc(-c2nc3ccc(Cl)cc3c(=O)n2NC(=O)CN)cc1 | < 10%

test system: SNB-19; test: Growth inhibition of human SNB19 cells at 10 uM after 48 hrs by SRB assay; assay type: functional; details: SNB-19, 48 h, read-out: GI; method in brief: as §1

Row | Structure (SMILES) | inhibition of growth at 10 µM
18 | Cc1ccc(-c2nc3ccc(Cl)cc3c(=O)n2NC(=O)CN)cc1 | < 10%

test system: Malme-3M; test: Growth inhibition of human MALME-3M cells at 10 uM after 48 hrs by SRB assay; assay type: functional; details: read-out: GI; method in brief: as §1

Row | Structure (SMILES) | inhibition of growth at 10 µM
19 | Cc1ccc(-c2nc3ccc(Cl)cc3c(=O)n2NC(=O)CN)cc1 | < 10%

test system: COLO 205; test: Growth inhibition of human COLO205 cells at 10 uM after 48 hrs by SRB assay; assay type: functional; details: COLO 205, 48 h, read-out: GI; method in brief: as §2

Row | Structure (SMILES) | inhibition of growth at 10 µM
20 | Cc1ccc(-c2nc3ccc(Cl)cc3c(=O)n2NC(=O)CN)cc1 | < 10%

test system: RPMI-8226; test: Growth inhibition of human RPMI8226 cells at 10 uM after 48 hrs by SRB assay; assay type: functional; details: RPMI-8226, 48 h, read-out: GI; method in brief: as §1

Row | Structure (SMILES) | inhibition of growth at 10 µM
21 | Cc1ccc(-c2nc3ccc(Cl)cc3c(=O)n2NC(=O)CN)cc1 | < 10%

test system: IGROV-1; test: Growth inhibition of human IGROV1 cells at 10 uM after 48 hrs by SRB assay; assay type: functional; details: IGROV-1, 48 h, read-out: GI; method in brief: as §1

Row | Structure (SMILES) | inhibition of growth at 10 µM
22 | Cc1ccc(-c2nc3ccc(Cl)cc3c(=O)n2NC(=O)CN)cc1 | < 10%

test system: not listed separately; test: Growth inhibition of human LOXIMVI cells at 10 uM after 48 hrs by SRB assay; assay type: functional; details: LOX IMVI, read-out: GI; method in brief: as §1

Row | Structure (SMILES) | inhibition of growth at 10 µM
23 | Cc1ccc(-c2nc3ccc(Cl)cc3c(=O)n2NC(=O)CN)cc1 | < 10%

test system: PC-3; test: Growth inhibition of human PC3 cells at 10 uM after 48 hrs by SRB assay; assay type: functional; details: PC-3, 48 h, read-out: GI; method in brief: as §1

Row | Structure (SMILES) | inhibition of growth at 10 µM
24 | Cc1ccc(-c2nc3ccc(Cl)cc3c(=O)n2NC(=O)CN)cc1 | < 10%

test system: SR; test: Growth inhibition of human SR cells at 10 uM after 48 hrs by SRB assay; assay type: functional; details: read-out: GI; method in brief: as §1

Row | Structure (SMILES) | inhibition of growth at 10 µM
25 | Cc1ccc(-c2nc3ccc(Cl)cc3c(=O)n2NC(=O)CN)cc1 | < 10%

test system: HCT-116; test: Growth inhibition of human HCT116 cells at 10 uM after 48 hrs by SRB assay; assay type: functional; details: HCT-116, 48 h, read-out: GI; method in brief: as §1

Row | Structure (SMILES) | inhibition of growth at 10 µM
26 | Cc1ccc(-c2nc3ccc(Cl)cc3c(=O)n2NC(=O)CN)cc1 | 11%

test system: MDA-MB-231; test: Growth inhibition of human MDA-MB-231 cells at 10 uM after 48 hrs by SRB assay; assay type: functional; details: MDA-MB-231, 48 h, read-out: GI; method in brief: as §1

Row | Structure (SMILES) | inhibition of growth at 10 µM
27 | Cc1ccc(-c2nc3ccc(Cl)cc3c(=O)n2NC(=O)CN)cc1 | < 10%

test system: not listed separately; test: Growth inhibition of human HCC2998 cells at 10 uM after 48 hrs by SRB assay; assay type: functional; details: HCC 2998, 48 h, read-out: GI; method in brief: as §1

Row | Structure (SMILES) | inhibition of growth at 10 µM
28 | Cc1ccc(-c2nc3ccc(Cl)cc3c(=O)n2NC(=O)CN)cc1 | < 10%

test system: TK-10; test: Growth inhibition of human TK10 cells at 10 uM after 48 hrs by SRB assay; assay type: functional; details: TK-10, 48 h, read-out: GI; method in brief: as §1

Row | Structure (SMILES) | inhibition of growth at 10 µM
29 | Cc1ccc(-c2nc3ccc(Cl)cc3c(=O)n2NC(=O)CN)cc1 | < 10%

test system: 786-0; test: Growth inhibition of human 786-0 cells at 10 uM after 48 hrs by SRB assay; assay type: functional; details: 786-0, 48 h, read-out: GI; method in brief: as §2

Row | Structure (SMILES) | inhibition of growth at 10 µM
30 | Cc1ccc(-c2nc3ccc(Cl)cc3c(=O)n2NC(=O)CN)cc1 | < 10%

test system: not listed separately; test: Growth inhibition of human OVCAR4 cells at 10 uM after 48 hrs by SRB assay; assay type: functional; details: OVCAR-4, 48 h, read-out: GI; method in brief: as §1

Row | Structure (SMILES) | inhibition of growth at 10 µM
31 | Cc1ccc(-c2nc3ccc(Cl)cc3c(=O)n2NC(=O)CN)cc1 | < 10%

test system: not listed separately; test: Growth inhibition of human MOLT4 cells at 10 uM after 48 hrs by SRB assay; assay type: functional; details: MOLT-4, 48 h, read-out: GI; method in brief: as §1

Row | Structure (SMILES) | inhibition of growth at 10 µM
32 | Cc1ccc(-c2nc3ccc(Cl)cc3c(=O)n2NC(=O)CN)cc1 | < 10%

test system: not listed separately; test: Growth inhibition of human RXF393 cells at 10 uM after 48 hrs by SRB assay; assay type: functional; details: RXF 393, 48 h, read-out: GI; method in brief: as §1

Row | Structure (SMILES) | inhibition of growth at 10 µM
33 | Cc1ccc(-c2nc3ccc(Cl)cc3c(=O)n2NC(=O)CN)cc1 | < 10%

test system: NCI-H460; test: Growth inhibition of human NCI-H460 cells at 10 uM after 48 hrs by SRB assay; assay type: functional; details: NCI-H460, 48 h, read-out: GI; method in brief: as §1

Row | Structure (SMILES) | inhibition of growth at 10 µM
34 | Cc1ccc(-c2nc3ccc(Cl)cc3c(=O)n2NC(=O)CN)cc1 | < 10%

test system: SN12C; test: Growth inhibition of human SN12C cells at 10 uM after 48 hrs by SRB assay; assay type: functional; details: read-out: GI; method in brief: as §1

Row | Structure (SMILES) | inhibition of growth at 10 µM
35 | Cc1ccc(-c2nc3ccc(Cl)cc3c(=O)n2NC(=O)CN)cc1 | < 10%

test system: NCI-H322M; test: Growth inhibition of human NCI-H322M cells at 10 uM after 48 hrs by SRB assay; assay type: functional; details: read-out: GI; method in brief: as §1

Row | Structure (SMILES) | inhibition of growth at 10 µM
36 | Cc1ccc(-c2nc3ccc(Cl)cc3c(=O)n2NC(=O)CN)cc1 | < 10%
